Measurements taken from PubChem BioAssay AID1424 (The Scripps Research Institute Molecular Screening Center, 2008).
About 390 (0.18%) of roughly 220,000 compounds were called active. The full list was thinned out, with actives kept by preference. Values without a mark were called inactive.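 The calls were made as follows: active = activation above its plate's cutoff, the mean activation of test wells on that plate plus 3 SD (cut at about 19% in these data); inactive = the rest.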

What follows are compounds tested on transient receptor potential cation channel N1 (TRPN1/NompC), Danio rerio (assay: zebrafish TRPN1 channel agonists, primary screen, cell-based, HEK293, calcium fluorescence (AID 1424;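 also: 0% = DMSO alone and 100% = 87 µM carbachol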)). Conditions: HEK293 zebrafish TRPN1-YFP, Fluo-8 calcium fluorescence; at 3 µM; hits give high values; 100% = response to 87 µM carbachol.
How it was run: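 Material – zebrafish TRPN1-YFP in HEK293 cells · Doses – 3 µM single point · Schedule – dye 1 h 37 °C plus 30 min RT · Signal – Fluo-8 calcium fluorescence, excitation 470-495 nm, emission 515-575 nm · Read-out – % activation versus carbachol response · Control set – carbachol high, DMSO low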
With `COc1cc(OC)cc(C(=O)N[C@H](C(=O)Nc2nc3ccccc3[nH]2)C(C)C)c1` the activation was -2.24%.
`CC(C)CC(CC(C)C)=NNC(=O)c1ccc(CSc2nncn2C)cc1` was tested, and the activation was -0.24%.
`C/C=N/N(c1ccccc1)c1ccccc1` gave an activation of 0.69%.
In the case of `Cn1cnc(C(F)(F)F)c1-c1ccc([N+](=O)[O-])cc1`, the activation is reported as -1.25%.
Compound `Cc1occc1C(=O)Nc1nnc(-c2ccncc2)s1` has an activation of 0.89%.
With `COC(=O)C1=NN(c2ccccc2)C2C(=O)N(c3ccccc3OC)C(=O)C12` (stereo not given) the activation was -0.87%.
With `O=C(CCN1CCN(c2ccccc2)CC1)NNC(=S)Nc1ccccc1` the activation was 2.77%.
`CCOc1cc(/C=C2/C(=N)N3OC(C)=CC3=NC2=O)ccc1OC` was tested, and the activation was -0.5%.
With `Cc1ccc(CN(C)CC(=O)Nc2cccc([N+](=O)[O-])c2)o1` the activation was -1.16%.
For `COc1ccc(C(=O)N/N=C2\CCS(=O)(=O)c3ccc(F)cc32)cc1OC`, the activation was 2.13%.
For `CC1=CC2=NC(=O)/C(=C/c3coc4ccccc4c3=O)C(=N)N2O1`, the activation was 35.5% (active).
Work on `O=C(CCNC(=O)Cn1ccc2ccccc2c1=O)NCCC1=CCCCC1` yielded an activation of -0.5%.
With `CN(C)C=NC(=O)c1cccn1-c1ncc(C(F)(F)F)cc1Cl` the activation was -0.1%.
`Cc1nc2sc(C(=O)c3ccccc3)c(N)c2c2c1CCCC2` was tested, and the activation was -0.99%.
`CN=C1C=C/C(=N/N=c2\ccn(O)cc2C)C=C1C` showed an activation of -3.14%.
Compound `COC(=O)c1ccccc1NC(=O)c1ccccc1NS(C)(=O)=O` has an activation of -1.95%.
Work on `Cc1ccc(Nc2cc(C)nc3c(C)ccc([N+](=O)[O-])c23)cc1` yielded an activation of -2.21%.
`CSc1ncccc1C(=O)OCc1ccc(Br)cc1` gave an activation of -0.54%.
`COc1ccccc1C1CC(=O)n2c(nc(-c3ccccc3)c2-c2ccccc2)S1` (stereo not given) was tested, and the activation was -0.42%.
With `COc1cc(NC(=O)c2ccccc2NS(=O)(=O)c2ccc(Cl)s2)cc(OC)c1` the activation was 21% (active).
In the case of `Cc1nn(C)cc1N1C(=O)c2cccc3c(N)ccc(c23)C1=O`, the activation is reported as 23.7% (active).
With `O=C(NNC(=S)NCc1ccco1)C(c1ccccc1)c1ccccc1` the activation was -0.07%.
Compound `Cn1nnnc1-c1cc(Cl)cc(Cl)c1` has an activation of -0.59%.
With `COc1cc(C(=O)OC(C)C(=O)NCC2CCCCC2)cc(NC(=O)c2ccco2)c1OC` (stereo not given) the activation was -0.78%.
`O=C(NCCCn1ccnc1)C(=O)NCC1OCCN1S(=O)(=O)c1cc(F)ccc1F` (stereo not given) showed an activation of 1%.
`Cc1nc(S(=O)(=O)c2ccc(Br)cc2)nc2c1CCC2` showed an activation of 0.17%.
Work on `CC(C)c1ccc(NC(=S)NC2CC3C=CC2C3)cc1` (stereo not given) yielded an activation of 1.72%.
Work on `O=C(NCC(c1cccs1)N1CCOCC1)c1cc(-c2ccccn2)nc2ccccc12` (stereo not given) yielded an activation of 1.98%.
Compound `C=CCNC(=S)N1CCc2[nH]c3ccccc3c2C1` has an activation of 0.61%.
In the case of `O=C(Nc1nncs1)c1ccccc1NS(=O)(=O)c1cccs1`, the activation is reported as -0.5%.
Work on `COc1ccc(C(=O)N/N=C(\C)CC(=O)Nc2ccc(Cl)cn2)cc1` yielded an activation of -1.34%.
Compound `COc1ccc(NC(=S)N2N=CCC2c2ccccc2)cc1` (stereo not given) has an activation of 0.6%.
With `CCOC(=O)CC1C(=O)NCCN1C(=O)COc1ccc(Br)cc1C` (stereo not given) the activation was -0.63%.
`O=C(NC(=O)N1CCSCC1)c1c(Cl)cccc1Cl` showed an activation of 2.1%.
`NS(=O)(=O)c1ccc(NC(=O)COC(=O)c2ccc(Cl)nc2)cc1` gave an activation of 1.46%.
For `Oc1ccc2ccc3cccc[n+]3c2c1`, the activation was 33.7% (active).
With `CCC(C(=O)Nc1ccc2c(c1)OCCO2)c1ccccc1` (stereo not given) the activation was -0.31%.
`COc1ccc(OCCCn2cccc2/C=C2/C(=N)N3OC(C)=CC3=NC2=O)cc1` gave an activation of 1.04%.
Compound `CC1C(=O)NC(=O)C1c1ccccc1` (stereo not given) has an activation of 0.95%.
In the case of `CN(C)c1ccc(/C=C2\NC(=S)N(Cc3ccccc3)C2=O)cc1`, the activation is reported as 30.3% (active).
Work on `CCO/N=C(/C)c1c(O)cc(-c2ccccc2)n(-c2ccccc2)c1=O` yielded an activation of 0.61%.
`Cc1onc(-c2ccccc2)c1C(=O)NNC(=S)NC(=O)c1ccc(F)cc1` gave an activation of 13.6%.
In the case of `CC1=NN(Cc2ccccc2)C(=O)/C1=C/c1ccc(N(C)C)cc1`, the activation is reported as -3.57%.
Compound `c1ccc2c(c1)OCCOCCOCCO2` has an activation of -2.17%.
For `CCN1/C(=C\c2ccc3ccccc3[n+]2CC)Sc2cc(C)ccc21`, the activation was 38.4% (active).
`COCc1cc(=O)[nH]c(SC)n1` showed an activation of 1.98%.
Compound `CC(C)(C)c1cnnn1-c1ccc([N+](=O)[O-])cc1` has an activation of 1.54%.
For `CCC(C(=O)Nc1ccc(C(C)C)cc1)c1ccccc1` (stereo not given), the activation was 29% (active).
`CCN(CC)C(=O)CC1(c2ccccc2OC)CCOC(C(C)C)C1` (stereo not given) gave an activation of -0.7%.
Compound `Cc1cc(C(=O)NNC(=S)Nc2ccccc2C)cs1` has an activation of 3.43%.
In the case of `NC(=O)c1ccc(NC(=O)COC(=O)c2c3c(nc4ccccc24)/C(=C\c2ccc4c(c2)OCO4)CCC3)cc1`, the activation is reported as 41.6% (active).
Compound `Cc1ccc2[nH]cc(CCNC(=O)c3ccc([N+](=O)[O-])cc3)c2c1` has an activation of -0.48%.
`CCc1c(O)cc2n(c1=O)-c1ccccc1C2(C)C` gave an activation of 1.3%.
`O=S(=O)(/N=C(/Nc1ccccc1)c1ccccc1)c1cccs1` gave an activation of -0.34%.
`CCC(C(=O)OCC(=O)Nc1ccc(C(=O)Nc2ccc(OC)cc2)cc1)c1ccccc1` (stereo not given) gave an activation of 2.79%.
In the case of `CCc1nc2ccccc2c(C(=O)NCc2ccc(OC)cc2)c1C`, the activation is reported as -0.1%.
Work on `COc1cc(-c2cc(C(=O)OCC(=O)Nc3ccc4c(c3)OCO4)c3ccccc3n2)cc(OC)c1OC` yielded an activation of -1.87%.
In the case of `CC(C)(C)NC(=O)CN(C(=O)c1csnn1)c1ccccc1-c1ccccc1`, the activation is reported as 1.04%.
In the case of `COc1c(C)cc(C(=O)C2CCCN(S(=O)(=O)c3c(C)noc3C)C2)cc1C` (stereo not given), the activation is reported as -0.64%.
Compound `CC(C)C(=O)Nc1cccc(NC(=S)NC(=O)C(c2ccccc2)c2ccccc2)c1` has an activation of 2.14%.
With `Cc1ccc(N2C(=O)CC(N3CCSCC3)C2=O)c(C)c1` (stereo not given) the activation was 40.3% (active).
For `CC(C)Cc1nc(Cl)c(C#N)c2c1CCC2`, the activation was -2.32%.
In the case of `COc1cc(/C=N\Nc2nc(-c3cccs3)c(NC(C)=O)s2)ccc1O`, the activation is reported as 0.7%.
`Cc1ccc(-n2c(C)cc(/C=N/Nc3ccc([N+](=O)[O-])cn3)c2C)c(C)c1` gave an activation of -0.82%.
For `COc1ccc(C(C)=O)cc1COc1ccc(Cl)c(C)c1`, the activation was 0.81%.
`COc1ccc(OC)c(-c2c(=O)n(OCc3ccccc3Br)c3ccccc3[n+]2[O-])c1` was tested, and the activation was -1.72%.
Work on `COc1ccc(N2C(=O)c3cccc4cccc(c34)C2=O)nn1` yielded an activation of -0.39%.
`CC(=O)Nc1ccc(CN2CCN(Cc3ccc(F)c(F)c3)C(CCO)C2)cc1` (stereo not given) showed an activation of 2.06%.
For `O=C(c1snnc1-c1ccccc1)N1CCOCC1`, the activation was -0.06%.
Compound `Cc1cc(C)c(OCCN2CC(C)OC(C)C2)c(Br)c1` (stereo not given) has an activation of -2.75%.
With `CCCCC(=O)NNC(=S)NC(=O)C(c1ccccc1)c1ccccc1` the activation was 84.8% (active).
With `O=C(Cc1ncc(C(F)(F)F)cc1Cl)Nc1cccc(Br)c1` the activation was 0.3%.
Compound `Fc1ccc(NC(=S)N2CCc3[nH]c4ccccc4c3C2)cc1` has an activation of 3.02%.
With `CN(C)c1ccnc2sc(C(=O)c3ccccc3)c(N)c12` the activation was -2.41%.
In the case of `NS(=O)(=O)c1ccc(NC(=O)COC(=O)c2c3c(nc4ccccc24)/C(=C\c2ccc4c(c2)OCO4)CCC3)cc1`, the activation is reported as 47.9% (active).
